Active and inactive are the calls of the source. The rule behind the calls is not given here.

The record followed here is ChEMBL document CHEMBL3352121, “Modulation of Activity Profiles for Largazole-Based HDAC Inhibitors through Alteration of Prodrug Properties” (ACS Med Chem Lett, 2014).

Data set [1] concerns HCT-116. The data set can be described thus: In vivo inhibition of HDAC in tumor of human HCT116 cells xenografted nu/nu mouse assessed as increase in histone hyperacetylation at 10 mg/kg, ip after 4 to 12 hrs by immunoblotting method. Type of data set: functional, organism-based. More on the design: dose 10 mg/kg. A digest of the protocol: (§1)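 Mice bearing HCT116 xenografts were dosed intraperitoneally at 10 or 50 mg/kg, or orally at 50 mg/kg. Tumors were excised at 4, 12 and 24 h. Histone hyperacetylation in the tumors was assessed by immunoblot, n = 2.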

Data set [2] in a line: Drug metabolism in tumor of human HCT116 cells xenografted nu/nu mouse assessed as time for maximum largazole thiol level at 10 mg/kg, ip by HPLC-MS method. Type of data set: ADME, organism-based, Neoplasm, HCT-116. On the set-up: dose 10 mg/kg, route intraperitoneal. The note with it: in vivo. A general note: A xenograft is tissue or cells of one species grown in another, often human tumour cells in immunodeficient mice.

Data set [3] deals with HCT-116. In words: In vivo inhibition of HDAC in tumor of human HCT116 cells xenografted nu/nu mouse assessed as increase in histone hyperacetylation at 50 mg/kg, po after 4 to 12 hrs by immunoblotting method. It counts as functional, organism-based. On the set-up: dose 50 mg/kg. The gist of the method: as §1
For data set [4], the system named is HCT-116. In words: In vivo inhibition of HDAC in tumor of human HCT116 cells xenografted nu/nu mouse assessed as increase in histone hyperacetylation at 50 mg/kg, ip after 12 hrs by immunoblotting method. More on the design: dose 50 mg/kg. It counts as functional, organism-based. The gist of the method: as §1
The nature of data set [5]: Drug metabolism in tumor of human HCT116 cells xenografted nu/nu mouse assessed as time for maximum largazole thiol level at 50 mg/kg, ip by HPLC-MS method. Type of data set: ADME, organism-based, Neoplasm, HCT-116. More on the design: dose 50 mg/kg, route intraperitoneal. The settings on record: in vivo.
Data set [6] can be described thus: Drug metabolism in tumor of human HCT116 cells xenografted nu/nu mouse assessed largazole thiol formation at 50 mg/kg, po by HPLC-MS method. The settings on record: in vivo.
Data set [7] concerns HCT-116. In words: In vivo inhibition of HDAC in tumor of human HCT116 cells xenografted nu/nu mouse assessed as increase in histone hyperacetylation at 50 mg/kg, ip after 4 to 24 hrs by immunoblotting method. It counts as functional, organism-based. On the set-up: dose 50 mg/kg. A digest of the protocol:
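HCT116 xenograft mice were dosed intraperitoneally at 10 or 50 mg/kg. Tumors were excised after 4, 12 and 24 h, n = 2. Histone hyperacetylation in tumor tissue was assessed by immunoblotting.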

Take `CC(C)[C@@H]1NC(=O)[C@]2(C)CSC(=N2)c2csc(n2)CNC(=O)C[C@@H](/C=C/CCSSCC/C=C/[C@@H]2CC(=O)NCc3nc(cs3)C3=N[C@@](C)(CS3)C(=O)N[C@@H](C(C)C)C(=O)O2)OC1=O`: the inhibition result in the data set on HCT-116 [1] and with HCT-116 [7] was “Active” in each case. Moreover, the Tmax in data set [2] and in data set [5] was 4 h in each case. Also, the inhibition entry with HCT-116 [3] and in the data set with HCT-116 [4] was “inactive” in each case. Also, in data set [6], the Drug metabolism result is “metabolite_notdetected”.

What is called Tmax is the time from dosing to the highest level.
